Reference: ChEMBL document CHEMBL1142960, “Synthesis and structure-activity relationships for 2,4-dinitrobenzamide-5-mustards as prodrugs for the Escherichia coli nfsB nitroreductase in gene therapy” (J Med Chem, 2007)
In brackets after ≈: the same amount, converted by molar mass.

Columns and labels:
[1] = Solubility in alpha MEM; type: physicochemical
Outline: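 Solubility (mM) in α-MEM with 5% fetal calf serum at ambient temperature, measured by HPLC.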

EMT6 [2] = test: Antiproliferative activity against mouse wild type EMT6 NTR-ve cells after 18 hrs; type: functional, cell-based; settings: EMT6, 18 h
WiDr [3] = test: Antitumor activity against human 100% WiDr NTRneo tumor cells injected in CD1 nude mouse assessed as growth delay at 560 umol/kg, ip in DMA/PEG; type: functional
Outline: (§1)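 WiDr-NTRneo tumours (100% NTR+ve, or 1:9 NTR+ve:NTR-ve mixtures) in CD-1 nude mice, given a single i.p. dose at MTD. Read-out is median growth delay to 15 mm mean diameter, plus tumours not palpable 100 days after treatment. Aziridine given at 200 µmol/kg as positive control in every experiment.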

V79 [4] = test: Antiproliferative activity against chinese hamster V79 NTRpuro cells after 18 hrs; type: functional, cell-based; settings: Cricetulus griseus, V79, 18 h
EMT6 [5] = test: Antiproliferative activity against mouse EMT6 NTRpuro cells after 18 hrs; type: functional, cell-based; settings: EMT6, 18 h
WiDr [6] = test: Selectivity ratio of IC50 for WiDr NTR-ve cells to IC50 for WiDr NTRneo cells; type: functional, Homo sapiens
[7] = Partition coefficient at pH 7.4 by shake-flask method; type: physicochemical; settings: octanol/water
Outline: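 Octanol-water partition coefficient by shake-flask at pH 7.4, reported with SEM.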

[8] = Antiproliferative activity against human wild type Skov3 NTR-ve cells after 18 hrs; type: functional, cell-based
WiDr [9] = test: Antiproliferative activity against human wild type WiDr NTR-ve cells after 18 hrs; type: functional, cell-based
V79 [10] = test: Clonogenic survival of V79 NTRoua cells after 5 hrs by MCL assay; type: functional, Cricetulus griseus
[11] = Toxicity in ip dosed CD1 nude mouse in DMA/PEG; type: organism-based; settings: in vivo
Outline: (§2)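 Maximum tolerated dose (MTD) determined in CD-1 nude mice after a single i.p. injection of prodrug, given in the vehicle named in each line.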

[12] = Stability in alpha MEM at 37 degC after 24 hrs; type: physicochemical; settings: read-out: Stability
Outline: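 Percent parent compound remaining, by HPLC, after holding in α-MEM with 5% fetal calf serum at 37 °C for 24 h.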

V79 [13] = test: Selectivity ratio of IC50 for V79 NTR-ve cells to IC50 for V79 NTRpuro cells; type: functional, Cricetulus griseus
EMT6 [14] = test: Selectivity ratio of IC50 for EMT6 NTR-ve cells to IC50 forEMT6 NTRpuro cells; type: functional, Mus musculus
V79 [15] = test: Antiproliferative activity against chinese hamster wild-type V79 NTR-ve cells after 18 hrs; type: functional, cell-based; settings: Cricetulus griseus, V79, 18 h
EMT6 [16] = test: Antitumor activity against mixed mouse EMT6/EMT6 NTRpuro cells injected in CD1 nude mouse assessed as cell kill at 560 umol/kg, ip in DMA/PEG after 18 hrs; type: functional
[17] = Antiproliferative activity against human Skov3 NTRneo cells after 18 hrs; type: functional, cell-based; settings: SK-OV-3, 18 h
WiDr [18] = test: Antiproliferative activity against human WiDr NTRneo cells after 18 hrs; type: functional, cell-based
[19] = Selectivity ratio of IC50 for Skov3 NTR-ve cells to IC50 for Skov3 NTRneo cells; type: functional, Homo sapiens
V79 [20] = test: Clonogenic survival of 97% V79 NTRoua cells in co-cultures with 3% V79 NTRpuro cells after 5 hrs by MCL assay; type: functional, Cricetulus griseus
Outline: (§3)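 Multicellular layer cocultures of 3% V79-NTRpuro activators and 97% V79oua NTR-ve targets (ouabain-resistant), exposed to prodrug for 5 h. MCLs were then trypsin-dissociated and plated in ouabain or puromycin selective media for clonogenic survival. C10 (10% survival) interpolated for activators and targets; AC/TC ratio derived. Mean with SEM or range over independent experiments.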

V79 [21] = test: Clonogenic survival of 3% V79 NTRpuro cells in co-cultures with 97% V79 NTRoua after 5 hrs by MCL assay; type: functional, Cricetulus griseus; outline: as §3
[22] = Toxicity in ip dosed CD1 nude mouse in DMSO/PEG; type: organism-based; settings: in vivo; outline: as §2
EMT6 [23] = test: Antitumor activity against mixed mouse EMT6/EMT6 NTRpuro cells injected in CD1 nude mouse assessed as cell kill at 1330 umol/kg, ip in DMSO/PEG after 18 hrs; type: functional
WiDr [24] = test: Antitumor activity against mixed human 10% WiDr NTRneo/ 90% WiDr tumor cells injected in CD1 nude mouse assessed as growth delay at 1330 umol/kg, ip in DMSO/PEG; type: functional; outline: as §1
EMT6 [25] = test: Antitumor activity against mixed mouse EMT6/EMT6 NTRpuro cells injected in CD1 nude mouse assessed as cell kill at 562 umol/kg, ip in DMSO/PEG after 18 hrs; type: functional
WiDr [26] = test: Antitumor activity against human 100% WiDr NTRneo tumor cells injected in CD1 nude mouse assessed as growth delay at 562 umol/kg, ip in DMSO/PEG; type: functional; outline: as §1
WiDr [27] = test: Antitumor activity against human 100% WiDr NTRneo tumor cells injected in CD1 nude mouse assessed as growth delay at >1330 umol/kg, ip in DMSO; type: functional; outline: as §1
[28] = Toxicity in ip dosed CD1 nude mouse in DMSO; type: organism-based; settings: in vivo; outline: as §2
WiDr [29] = test: Antitumor activity against human 10% WiDr NTRneo/ 90% WiDr tumor cells injected in CD1 nude mouse assessed as growth delay at >1330 umol/kg, ip in DMSO; type: functional; outline: as §1
WiDr [30] = test: Antitumor activity against human 100% WiDr NTRneo tumor cells injected in CD1 nude mouse assessed as growth delay at 237 umol/kg, ip in DMSO/PEG; type: functional; outline: as §1
EMT6 [31] = test: Antitumor activity against mixed mouse EMT6/EMT6 NTRpuro cells injected in CD1 nude mouse assessed as cell kill at 237 umol/kg, ip in DMSO/PEG after 18 hrs; type: functional
WiDr [32] = test: Antitumor activity against mixed human 10% WiDr NTRneo/ 90% WiDr tumor cells injected in CD1 nude mouse assessed as growth delay at 2000 umol/kg, ip in DMSO; type: functional
Outline: (§4)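 WiDr tumors grown in CD-1 nude mice from stably NTR-transfected WiDr-NTRneo cells, either alone or mixed 1:9 with NTR-ve WiDr cells. Each mouse received a single i.p. dose. The read-out was median growth delay for tumors to reach an endpoint size of 15 mm mean diameter. Long-term controls were counted as tumors not palpable 100 days after treatment. The aziridine positive control was included in every experiment.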

WiDr [33] = test: Antitumor activity against human 100% WiDr NTRneo tumor cells injected in CD1 nude mouse assessed as growth delay at 2000 umol/kg, ip in DMSO; type: functional; outline: as §4
EMT6 [34] = test: Antitumor activity against mixed mouse EMT6/EMT6 NTRpuro cells injected in CD1 nude mouse assessed as cell kill at 2000 umol/kg, ip in DMSO after 18 hrs; type: functional
EMT6 [35] = test: Antitumor activity against mixed mouse EMT6/EMT6 NTRpuro cells injected in CD1 nude mouse assessed as cell kill at 237 umol/kg, ip in DMSO after 18 hrs; type: functional
WiDr [36] = test: Antitumor activity against human 100% WiDr NTRneo tumor cells injected in CD1 nude mouse assessed as growth delay at 300 umol/kg, ip in acetate; type: functional; outline: as §1
[37] = Toxicity in ip dosed CD1 nude mouse in sodium acetate; type: organism-based; settings: in vivo; outline: as §2
EMT6 [38] = test: Antitumor activity against mixed mouse EMT6/EMT6 NTRpuro cells injected in CD1 nude mouse assessed as cell kill at 300 umol/kg, ip in acetate after 18 hrs; type: functional
EMT6 [39] = test: Antitumor activity against mixed mouse EMT6/EMT6 NTRpuro cells injected in CD1 nude mouse assessed as cell kill at 178 umol/kg, ip in DMSO/PEG after 18 hrs; type: functional
EMT6 [40] = test: Antitumor activity against mixed mouse EMT6/EMT6 NTRpuro cells injected in CD1 nude mouse assessed as cell kill at 133 umol/kg, ip in DMA/PEG after 18 hrs; type: functional

SMILES	solubility [1] [µM]	IC50 (EMT6 [2]) [µM]	IC50 (V79 [4]) [µM]	IC50 (EMT6 [5]) [µM]	Ratio IC50 (WiDr [6])	logD [7]	IC50 [8] [µM]	IC50 (WiDr [9]) [µM]	Activity (V79 [10]) [µM]	remaining at 24 h [12] [%]	Ratio IC50 (V79 [13])	Ratio IC50 (EMT6 [14])	IC50 (V79 [15]) [µM]	IC50 [17] [µM]	IC50 (WiDr [18]) [µM]	Ratio IC50 [19]	Activity (V79 [20]) [µM]	Activity (V79 [21]) [µM]	MTD [22] [µmol/kg]	MTD [28] [µmol/kg]	further results
O=C(NCC(O)CO)c1cc(N(CCCl)CCCl)c([N+](=O)[O-])cc1[N+](=O)[O-] (stereo unspecified)	2900 (≈ 1230 µg/mL)	839	10	1.14	79	0.93	1710	984	3500	100	135	803	1160	5.1	14	327	510	95			Activity (WiDr [3]): 75 days; MTD [11]: 560 µmol/kg; LCK (EMT6 [16]): 1.49
O=C(NCC(O)CO)c1cc(N(CCBr)CCBr)c([N+](=O)[O-])cc1[N+](=O)[O-] (stereo unspecified)	1700 (≈ 874 µg/mL)	132	0.34	0.08	313	1.25	283	166	675	102	828	1670	275	0.28	0.63	1050	98	18	1330		LCK (EMT6 [23]): >3.36; Activity (WiDr [24]): 22 days
NC(=O)c1cc(N(CCBr)CCBr)c([N+](=O)[O-])cc1[N+](=O)[O-]		48	0.18	0.04	174	1.97	58	40	>50	98	302	1110	43	0.33	0.22	211	4.6	3.3	> 1330	> 1330	LCK (EMT6 [25]): 4.17; Activity (WiDr [26]): >84 days; Activity (WiDr [27]): >84 days; Activity (WiDr [29]): 20 days
O=C(NCC(O)CO)c1cc(N(CCI)CCI)c([N+](=O)[O-])cc1[N+](=O)[O-] (stereo unspecified)	960 (≈ 584 µg/mL)	58	1	0.12	90	1.79	97	64	245	90	100	482	114	0.56	0.82	172	54	12.5	237		Activity (WiDr [30]): 37 days; LCK (EMT6 [31]): 0.54
CS(=O)(=O)OCCN(CCOS(C)(=O)=O)c1cc(C(N)=O)c([N+](=O)[O-])cc1[N+](=O)[O-]		189	0.49	0.32	55	-0.7	226	24	>300		1200	755	536	1.2	0.67	220	152	13		2000	Activity (WiDr [32]): 20 days; Activity (WiDr [33]): >82 days; LCK (EMT6 [34]): >2.6
NC(=O)c1cc(N(CCCl)CCBr)c([N+](=O)[O-])cc1[N+](=O)[O-]	630 (≈ 249 µg/mL)	150	0.59	0.1	236	1.61	226	150	>300	62	237	2190	139	0.84	0.69	280	8.2	3.4		237	LCK (EMT6 [35]): >3.02
O=C(NCCN1CCOCC1)c1cc(N(CCCl)CCCl)c([N+](=O)[O-])cc1[N+](=O)[O-]	5200 (≈ 2410 µg/mL)	242	130	30	1.7	1.6	383	243	3500	100	1.6	8.9	201	82	149	5	3000	1500			Activity (WiDr [36]): 27 days; MTD [37]: 300 µmol/kg; LCK (EMT6 [38]): 0.07
O=C(NCCCO)c1cc(N(CCCl)CCCl)c([N+](=O)[O-])cc1[N+](=O)[O-]	4100 (≈ 1680 µg/mL)	422	7.7	1.02	51	1.49	948	518	3300	108	77	477	555	6.5	10	146	150	95	178		LCK (EMT6 [39]): 0.44
O=C(NCCO)c1cc(N(CCCl)CCCl)c([N+](=O)[O-])cc1[N+](=O)[O-]	1000 (≈ 395 µg/mL)	570	12	1.52	65	1.38	1250	666	>1000		59	386	312	5.9	10	230	210	95			MTD [11]: 133 µmol/kg; LCK (EMT6 [40]): >2.02
